Measured values as given in ChEMBL document CHEMBL1157252, “Antibacterial galloylated alkylphloroglucinol glucosides from myrtle (Myrtus communis)” (2006).
Values after ≈ are worked out from the molar mass of the structure shown. Active and inactive are the calls of the source. No cut-off for these calls is given here.

How the values were obtained:
Staphylococcus aureus [1] = experiment: Antibacterial activity against epidemic methicillin-resistant Staphylococcus aureus 15 expressing MecA at 256 ug/mL after 18 hrs by microtiter plate method; assay type: functional, organism-based
Staphylococcus aureus [2] = experiment: Antibacterial activity against Staphylococcus aureus RN4220 expressing MsrA efflux transporter at 256 ug/mL after 18 hrs by microtiter plate method; assay type: functional, organism-based
How it was run: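 Strain pre-grown on nutrient agar for 24 h at 37 °C. Inoculum matched to the 0.5 McFarland standard in normal saline and diluted to a final 5 × 10^5 cfu/mL in microtiter wells. Plates incubated 18 h at 37 °C. MIC taken as the lowest concentration with no bacterial growth, determined in duplicate.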

Staphylococcus aureus [3] = experiment: Antibacterial activity against methicillin-resistant Staphylococcus aureus XU212 expressing TetK efflux pump and MecA at 256 ug/mL after 18 hrs by microtiter plate method; assay type: functional, organism-based
Staphylococcus aureus [4] = experiment: Antibacterial activity against multidrug-resistant Staphylococcus aureus SA-1199B overexpressing NorA efflux transporter at 256 ug/mL after 18 hrs by microtiter plate method; assay type: functional, organism-based
Staphylococcus aureus [5] = experiment: Antibacterial activity against methicillin-resistant Staphylococcus aureus XU212 expressing TetK efflux pump and MecA after 18 hrs by microtiter plate method; assay type: functional
How it was run: (§1)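 Broth microdilution MIC. Strains were grown on nutrient agar for 24 h at 37 °C. Inoculum was made to the 0.5 McFarland standard in normal saline and diluted to a final 5 × 10^5 cfu/mL. Plates were incubated for 18 h at 37 °C. MIC was taken as the lowest concentration with no observed growth, determined in duplicate.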

Staphylococcus aureus [6] = experiment: Antibacterial activity against methicillin-susceptible Staphylococcus aureus ATCC 25923 after 18 hrs by microtiter plate method; assay type: functional; settings: for MIC: ATCC 25923, 18 h; how it was run: as §1
Staphylococcus aureus [7] = experiment: Antibacterial activity against Staphylococcus aureus RN4220 expressing MsrA efflux transporter after 18 hrs by microtiter plate method; assay type: functional; settings: for MIC: RN4220, 18 h; how it was run: as §1
Staphylococcus aureus [8] = experiment: Antibacterial activity against multidrug-resistant Staphylococcus aureus SA-1199B overexpressing NorA efflux transporter after 18 hrs by microtiter plate method; assay type: functional; how it was run: as §1
Staphylococcus aureus [9] = experiment: Antibacterial activity against epidemic methicillin-resistant Staphylococcus aureus 15 expressing MecA after 18 hrs by microtiter plate method; assay type: functional; how it was run: as §1

Compound | Activity (Staphylococcus aureus [1]) | Activity (Staphylococcus aureus [2]) | Activity (Staphylococcus aureus [3]) | Activity (Staphylococcus aureus [4]) | MIC (Staphylococcus aureus [5]) | MIC (Staphylococcus aureus [6]) | MIC (Staphylococcus aureus [7]) | MIC (Staphylococcus aureus [8]) | MIC (Staphylococcus aureus [9]) | other results
CC(C)=C[C@]1(O)C(=O)C(C)(C)C(=O)C(C)(C)[C@@H]1O[C@@H]1O[C@H](COC(=O)c2cc(O)c(O)c(O)c2)[C@@H](O)[C@H](O)[C@H]1O | inactive | inactive | inactive | inactive | – | – | – | – | – | –
CCn1cc(C(=O)O)c(=O)c2cc(F)c(N3CCNCC3)cc21 [NORFLOXACIN] | – | – | – | – | 4 µg/mL (≈ 12.5 µM) | 1 µg/mL (≈ 3.13 µM) | 2 µg/mL (≈ 6.26 µM) | 32 µg/mL (≈ 100 µM) | 0.5 µg/mL (≈ 1.57 µM) | –
CC1(C)C=C2C(=O)C(C)(C)C(=O)C(C)(C)C2(O)OO1 (stereo not drawn) | – | – | – | – | – | – | – | – | – | Activity (Staphylococcus aureus [5]): inactive; Activity (Staphylococcus aureus [6]): inactive; Activity (Staphylococcus aureus [7]): inactive; Activity (Staphylococcus aureus [8]): inactive; Activity (Staphylococcus aureus [9]): inactive
CC(C)C[C@]1(O)C(=O)C(C)(C)C(=O)C(C)(C)[C@@H]1O[C@@H]1O[C@H](COC(=O)c2cc(O)c(O)c(O)c2)[C@@H](O)[C@H](O)[C@H]1O [GALLOMYRTUCOMMULONE A] | – | – | – | – | 256 µg/mL (≈ 449 µM) | 128 µg/mL (≈ 224 µM) | 128 µg/mL (≈ 224 µM) | 256 µg/mL (≈ 449 µM) | 128 µg/mL (≈ 224 µM) | –
CC(C)CC1(O)C(=O)C(C)(C)C(O[C@@H]2O[C@H](COC(=O)c3cc(O)c(O)c(O)c3)[C@@H](O)[C@H](O)[C@H]2O)C(C)(C)C1=O (stereo partly drawn) [GALLOMYRTUCOMMULONE B] | – | – | – | – | 128 µg/mL (≈ 224 µM) | 64 µg/mL (≈ 112 µM) | 128 µg/mL (≈ 224 µM) | 128 µg/mL (≈ 224 µM) | 128 µg/mL (≈ 224 µM) | –
CC(C)=C[C@@]1(O)C(=O)C(C)(C)C(=O)C(C)(C)[C@@H]1O[C@@H]1O[C@H](COC(=O)c2cc(O)c(O)c(O)c2)[C@@H](O)[C@H](O)[C@H]1O | inactive | inactive | inactive | inactive | – | – | – | – | – | –
